Each structure is given as a SMILES string. Values after ≈ are worked out from the molar mass of the structure shown.

The subject of the test is Candida albicans. Put plainly: In vitro inhibitory activity against Candida albicans. Type of test: functional, organism-based. The method in brief: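 Microbroth dilution; C. albicans ATCC 36082, inoculum 10³ cfu/mL in YNB medium (yeast-nitrogen base 6.7 g/L, glucose 10 g/L, pH 7). Incubated 24 h at 37 °C; growth read photo-/nephelometrically at 360 nm; IC₅₀ determined.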

[1] abbreviates: Candida albicans, read-out: IC50.

As to `C=C1CC[C@@H](C(=O)O)[C@H]1N.Cl`, under setting [1], the 50% inhibitory concentration (IC50) came to 32 µg/mL.
Same read-out and setting: in the case of `Cl.N[C@H]1CCC[C@H]1C(=O)O` it was 0.13 µg/mL.
Molecule `Cl.Cl.NC1C[C@H](N)[C@H](C(=O)O)C1` (mixture of isomers) registered a 50% inhibitory concentration (IC50) of 64 µg/mL.
For `N[C@H]1CC2(CC2)C[C@H]1C(=O)O`, the IC50 under setting [1] is 32 µg/mL (≈ 206 µM).
`CC1CC[C@H](N)[C@@H]1C(=O)O.Cl` (single isomer, unassigned; Diastereomer B) registered a 50% inhibitory concentration (IC50) of 16 µg/mL.
`CC1CC[C@@H](C(=O)O)[C@H]1N.Cl` (some centres not stated) returned an IC50 of 128 µg/mL.
For the molecule `Cl.N[C@H]1CC2(C[C@H]1C(=O)O)OCCO2`, the IC50 under setting [1] is 32 µg/mL.
On the same count and under the same terms, the figure for `Cl.N[C@H]1C=CC[C@H]1C(=O)O` is 0.5 µg/mL.
For the molecule `Cl.Cl.N[C@H]1CCN[C@H]1C(=O)O`, the IC50 is > 256 µg/mL.
Turning to `C=C=C1C[C@H](N)[C@H](C(=O)O)C1.Cl`, the IC50 amounted to 128 µg/mL.
In the case of `CC1(C)C[C@H](N)[C@H](C(=O)O)C1.Cl`, the IC50 was determined as 256 µg/mL.
Still for that read-out and setting: the figure for `Cl.N[C@H]1CCS[C@H]1C(=O)O` is > 256 µg/mL.
Turning to `Cl.N[C@H]1CC=CC[C@H]1C(=O)O`, the IC50 was found to be 128 µg/mL.
Consider `C=C1CN[C@H](C(=O)O)C1.Cl`, for which, under setting [1], the IC50 was 32 µg/mL.
As for `C=C1C[C@H](NCC)[C@H](C(=O)O)C1`, the IC50 is 128 µg/mL (≈ 756 µM).
The same measure, in the same setting: in the case of `Cl.N[C@H]1C=CCO[C@H]1C(=O)O` it was 64 µg/mL.
As to `CC1=C[C@H](N)[C@H](C(=O)O)C1.Cl`, the IC50 under setting [1] is 8 µg/mL.
`C[C@]1(N)CCC[C@H]1C(=O)O.Cl` showed an IC50 of 64 µg/mL.
Consider `C=C1C[C@H](N)[C@H](C(=O)OC)C1.Cl`, for which the IC50 under setting [1] was found to be 2 µg/mL.
For `C=C1C[C@H](N)[C@H](C(=O)N[C@H](CC(C)C)C(=O)O)C1.Cl`, under setting [1], the IC50 was determined as 16 µg/mL.
Regarding `C=C1CC[C@H](N)[C@H](C(=O)O)C1.Cl`, the IC50 was > 256 µg/mL.
`C=C1C[C@H](N)[C@@H]1C(=O)O.Cl`: the IC50 is > 256 µg/mL.
The same measure, in the same setting: in the case of `C=C1C[C@H](N)[C@H](C(=O)O)C1C.Cl` (some centres not stated) it was 128 µg/mL; in that of `C=C1C[C@@H](C(=O)O)[C@@H](N)C1C.Cl` (mixture of isomers), 64 µg/mL.
On the same count and under the same terms, the figure for `C=C1C[C@H](C(=O)O)[C@@H](N)C1.Cl` is 128 µg/mL.
With `N[C@H]1COC[C@H]1C(=O)O`, under setting [1], the IC50 amounted to 32 µg/mL (≈ 244 µM).
As for `C=C1C[C@@H](C(=O)O)[C@H]1N.Cl`, the half-inhibitory concentration (IC50) was > 256 µg/mL.
In the case of `C=C1C[C@H](N)[C@H](C(=O)O)C1` [ICOFUNGIPEN], the IC50 under setting [1] worked out at 0.13 µg/mL (≈ 0.921 µM).
Still for that read-out and setting: in the case of `CC1C=C(C(=O)O)C(N)C1.Cl` (configuration not stated) it was 16 µg/mL.
For the molecule `C=C1C[C@H](N)[C@H](c2nnn[nH]2)C1.Cl`, the IC50 amounted to 128 µg/mL.
For the molecule `CC1C[C@H](N)[C@H](C(=O)O)C1.Cl` (mixture of isomers), the concentration for half-maximal inhibition (IC50) under setting [1] was determined as 4 µg/mL.
The molecule `Cl.N[C@H]1CCCC[C@H]1C(=O)O` yielded an IC50 of 128 µg/mL.
The same measure, in the same setting: in the case of `Cl.N[C@H]1CC(F)(F)C[C@H]1C(=O)O` it was 128 µg/mL; in that of `C=C1C[C@@H](N)[C@@H](C(=O)O)C1.Cl`, 128 µg/mL.
On to `C=C1C[C@H](N)[C@H](C(=O)NC)C1.Cl`, for which the 50% inhibitory concentration (IC50) under setting [1] came out at 32 µg/mL.
In the case of `CCCC(N)CC(=O)O.Cl` (configuration not stated), the IC50 was > 256 µg/mL.
Turning to `CC1CC[C@H](N)[C@@H]1C(=O)O.Cl` (stereo in doubt), the IC50 under setting [1] was determined as 8 µg/mL.
Still for that read-out and setting: in the case of `CC1=C[C@@H](C(=O)O)[C@@H](N)C1.Cl` it was 32 µg/mL.
`N[C@H]1CSC[C@H]1C(=O)O` gave an IC50 of 64 µg/mL (≈ 435 µM).
In the case of `C=C1CC[C@@H](C(=O)O)[C@@H](N)C1.Cl`, under setting [1], the IC50 turned out to be 16 µg/mL.
As for `C=C1C[C@@H](CO)[C@@H](N)C1`, the IC50 was > 256 µg/mL.
With `Cl.N[C@H]1C=CCC[C@H]1C(=O)O`, under setting [1], the IC50 worked out at 0.03 µg/mL.
In the case of `Cl.N[C@H]1CCC[C@H]1P(=O)(O)O`, the IC50 was > 256 µg/mL.
As to `N[C@H]1CCC[C@H]1C(F)(F)F`, under setting [1], the IC50 was found to be 1 µg/mL (≈ 6.53 µM).
On the same count and under the same terms, the figure for `C=C1C[C@H](N)[C@H](C(=O)NO)C1` is 32 µg/mL (≈ 205 µM); for `C=C1C[C@H](NC(=O)OC(C)(C)C)[C@H](C(=O)O)C1` it is 16 µg/mL (≈ 66.3 µM).
With `Cl.N[C@H]1CC[C@H]1C(=O)O`, the IC50 amounted to 128 µg/mL.
The same measure, in the same setting: in the case of `Cl.N[C@H]1CCC[C@H]1S(=O)(=O)O` it was > 256 µg/mL.
For the molecule `C=C1C[C@H](NC(=O)[C@@H](N)CC(C)C)[C@H](C(=O)O)C1.Cl`, the IC50 under setting [1] was 2 µg/mL.
On to `Cl.N[C@H]1CC(O)C[C@H]1C(=O)O` (some centres not stated), for which the IC50 worked out at 128 µg/mL.
Same read-out and setting: the figure for `C=CC1C[C@H](N)[C@H](C(=O)O)C1.Cl` (some centres not stated) is 128 µg/mL.
Same read-out and setting: in the case of `CCCC/C=C1/C[C@H](N)[C@H](C(=O)O)C1.Cl` it was 128 µg/mL.

The values above are taken from ChEMBL document CHEMBL1136549, “Novel antifungal beta-amino acids: synthesis and activity against Candida albicans” (Bioorg Med Chem Lett, 2003).
